Calls of active or inactive are those of the source. No cut-off for these calls is given here.
Columns and labels:
Candida albicans [1] = experiment: Induction of apoptosis in Candida albicans ATCC 90028 protoplast assessed as necrotic cells at 20 uM after 48 hrs Annexin V-FITC/propidium iodide staining based flow cytometric analysis (reference value: 0.33 +/- 0.20%); assay type: functional
Candida albicans [2] = experiment: Antifungal activity against Candida albicans ATCC 90028 infected in Galleria mellonella larvae infected with 20 uM compound pre-treated cell suspensions assessed as cocoon formation incubated in dark for 144 hrs at 30 degC and measured every 24 hrs (reference value: 65%); assay type: organism-based
Candida albicans [3] = experiment: Antibiofilm activity in Candida albicans ATCC 90028 assessed as beta-glucan uniform distribution at 20 uM after 18 hrs by Congo red staining-based confocal laser scanning microscopic analysis; assay type: functional, organism-based
Summary of the method: (§1)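 Mature C. albicans biofilm cells were stained with 2% Congo Red to detect β-glucan exposure. They were imaged by confocal laser scanning microscopy as fluorescence and fluorescence/DIC overlays. Treated biofilms were compared with untreated control biofilm.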

Candida albicans [4] = experiment: Induction of apoptosis in Candida albicans ATCC 90028 planktonic forms assessed as increase in DNA damage at 4 ug/ml by ethidium bromide staining based gel electrophoresis and confocal laser scanning microscopy; assay type: functional, organism-based
Candida albicans [5] = experiment: Antibiofilm activity in Candida albicans ATCC 90028 assessed as beta-glucan uniform distribution at 248 uM after 18 hrs by Congo red staining-based confocal laser scanning microscopic analysis; assay type: functional, organism-based; summary of the method: as §1
Candida albicans [6] = experiment: Antibiofilm activity in Candida albicans ATCC 90028 assessed as early apoptotic morphological changes by measuring crescent-shaped nuclei at 248 uM after 18 hrs by acridine orange/ethidium bromide staining-based confocal laser scanning fluorescence microscopic analysis; assay type: functional
Summary of the method: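 Unfixed biofilm cells were dual-stained in situ with acridine orange and ethidium bromide, each at 100 µg/mL. Confocal fluorescence and DIC imaging scored green AO nuclei, crescent-shaped chromatin, reddish-orange late apoptotic/necrotic cells and EB uptake, against untreated control biofilm. […]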

Candida albicans [7] = experiment: Induction of apoptosis in Candida albicans ATCC 90028 planktonic forms assessed as increase in DNA damage at 1 ug/ml by ethidium bromide staining based gel electrophoresis and confocal laser scanning microscopy; assay type: functional, organism-based
Candida albicans [8] = experiment: Effect on dilpoid nuclei level in Candida albicans ATCC 90028 planktonic forms at 128 ug/ml by ethidium bromide staining based gel electrophoresis and confocal laser scanning microscopy; assay type: functional, organism-based
Candida albicans [9] = experiment: Effect on dilpoid nuclei level in Candida albicans ATCC 90028 planktonic forms at 0.03 ug/ml by ethidium bromide staining based gel electrophoresis and confocal laser scanning microscopy; assay type: functional, organism-based
Candida albicans [10] = experiment: Induction of apoptosis in Candida albicans ATCC 90028 planktonic forms assessed as accumulation at subG1 phase at 1 to 128 ug/ml by ethidium bromide staining based gel electrophoresis and confocal laser scanning microscopy; assay type: functional, organism-based

Row | Structure (SMILES) | Activity (Candida albicans [1]) [%] | Activity (Candida albicans [2]) [%] | Activity (Candida albicans [3]) | Activity (Candida albicans [4]) | Activity (Candida albicans [5]) | fold change (FC) (Candida albicans [6]) | Activity (Candida albicans [7]) | Activity (Candida albicans [8]) | Activity (Candida albicans [9]) | Activity (Candida albicans [10])
1 | CC(Cn1cnc2c1c(=O)n(C)c(=O)n2C)OCc1cn(CCCn2nc3c(Br)c(Br)c(Br)c(Br)c3n2)nn1 (stereo not given) | 93.94 | 98 | Active | Active | – | – | – | – | – | –
2 | CC(CN1c2ccccc2Sc2ccccc21)OC(=O)OC(C)Cn1cnc2c1c(=O)n(C)c(=O)n2C (stereo not given) | – | – | – | – | inactive | 2 | inactive | inactive | inactive | inactive
